From ChEMBL document CHEMBL1141510, “Synthesis and antioxidant activities of 3,5-dialkoxy-4-hydroxycinnamamides” (Bioorg Med Chem Lett, 2008)

What was measured:
[1] = test system: Radical scavenging activity; assay: Antioxidant activity assessed as DPPH radical scavenging activity; assay type: functional
In short: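 Sample in ethanol added 1:9 to 0.15 mM DPPH radical in ethanol. Test compound solutions ranged 3–1000 µg/ml. Ethanol alone served as control. Reaction ran 10 min at 25 °C, then absorbance was read at 517 nm. Scavenging expressed as percent loss relative to control absorbance. EC50 taken as the concentration giving 50% loss of DPPH radical.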

Brain = assay: Inhibition of lipid peroxidation in Sprague-Dawley rat brain after 30 mins by TBARS assay; assay type: functional, tissue-based; conditions: 0.5 h
In short: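 Brain from male Sprague–Dawley rats (about 10 weeks old) homogenized in ice-cold 10 mM Tris–HCl, pH 7.4, and spun 10 min at 1000g; the supernatant was used. TBARS read at 532 nm against a 1,1,3,3-tetraethoxypropane external standard.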

[2] = Antioxidant activity assessed as ABTS radical scavenging activity at 150 uM; assay type: functional
[3] = Antioxidant activity assessed as ABTS radical scavenging activity; assay type: functional
[4] = test system: Radical scavenging activity; assay: Antioxidant activity assessed as DPPH radical scavenging activity at 300 uM; assay type: functional

SMILES | IC50 [1] | IC50 (Brain) | IC50 [3] | Activity [2] | Activity [4]
CCCC(C)Oc1cc(/C=C/C(=O)NCCc2cc(C(C)(C)C)c(O)c(C(C)(C)C)c2)cc(OC(C)CCC)c1O (centres undefined) | 85.1 µM | 0.36 µM | – | 64% | –
COc1cc(/C=C/C(=O)NCc2cc(C(C)(C)C)c(O)c(C(C)(C)C)c2)cc(OC)c1O | 80.3 µM | 1.46 µM | 11.3 µM | – | –
CCCC(C)Oc1cc(/C=C/C(=O)NCc2cc(C(C)(C)C)c(O)c(C(C)(C)C)c2)cc(OC(C)CCC)c1O (centres undefined) | 66.6 µM | 0.57 µM | – | 47% | –
CCCCCCOc1cc(/C=C/C(=O)O)cc(OCCCCCC)c1O | – | 2.24 µM | – | – | –
COc1cc(CC(=O)NCCCc2ccc(C)c(C)c2)ccc1O | – | 25.9 µM | – | – | –
CCC(CC)Oc1cc(/C=C/C(=O)NCc2cc(C(C)(C)C)c(O)c(C(C)(C)C)c2)cc(OC(CC)CC)c1O | 67.7 µM | 0.82 µM | – | 44% | –
COc1cc(CNC(=O)CCCc2ccc(C)c(C)c2)ccc1O | – | 57.2 µM | – | – | –
CCC(CC)Oc1cc(/C=C/C(=O)NCCc2cc(C(C)(C)C)c(O)c(C(C)(C)C)c2)cc(OC(CC)CC)c1O | – | 0.44 µM | – | – | 55%
COc1cc(/C=C/C(=O)O)cc(OC)c1O [SINAPINATE] | – | 4.77 µM | – | – | –
CCCCOc1cc(/C=C/C(=O)O)cc(OCCCC)c1O | – | 3.68 µM | – | – | –
CCC(CC)Oc1cc(/C=C/C(=O)O)cc(OC(CC)CC)c1O | – | 2.21 µM | – | – | –
CCCCCCOc1cc(/C=C/C(=O)NCCCc2ccc(C)c(C)c2)cc(OCCCCCC)c1O | 77.7 µM | 0.29 µM | 28.5 µM | – | –
CCCC(C)Oc1cc(/C=C/C(=O)O)cc(OC(C)CCC)c1O (centres undefined) | – | 4.84 µM | – | – | –
CCCC(C)Oc1cc(/C=C/C(=O)NCCCc2ccc(C)c(C)c2)cc(OC(C)CCC)c1O (centres undefined) | 68.4 µM | 1.33 µM | 26.3 µM | – | –
CCC(CC)Oc1cc(/C=C/C(=O)NCCCc2ccc(C)c(C)c2)cc(OC(CC)CC)c1O | 84.4 µM | 1.73 µM | – | 49% | –

Further lines, with some results ahead:

IC50 [1] | IC50 (Brain) | IC50 [3] | SMILES | Activity [2] | Activity [4]
114 µM | 0.26 µM | – | CCCOc1cc(/C=C/C(=O)NCCc2cc(C(C)(C)C)c(O)c(C(C)(C)C)c2)cc(OCCC)c1O | 37% | –
75.6 µM | 2.74 µM | 27.4 µM | CCCCCCOc1cc(/C=C/C(=O)NCCc2cc(C(C)(C)C)c(O)c(C(C)(C)C)c2)cc(OCCCCCC)c1O | – | –
– | 0.41 µM | – | CCCCOc1cc(/C=C/C(=O)NCCc2cc(C(C)(C)C)c(O)c(C(C)(C)C)c2)cc(OCCCC)c1O | – | –
177 µM | 0.42 µM | – | CCCCOc1cc(/C=C/C(=O)NCc2cc(C(C)(C)C)c(O)c(C(C)(C)C)c2)cc(OCCCC)c1O | 57% | –
– | 3.52 µM | 23.2 µM | CCCCCCOc1cc(/C=C/C(=O)NCc2cc(C(C)(C)C)c(O)c(C(C)(C)C)c2)cc(OCCCCCC)c1O | – | 75%
73 µM | 0.27 µM | – | CCCOc1cc(/C=C/C(=O)NCc2cc(C(C)(C)C)c(O)c(C(C)(C)C)c2)cc(OCCC)c1O | 24% | –
69 µM | 0.69 µM | 15.6 µM | COc1cc(/C=C/C(=O)NCCc2cc(C(C)(C)C)c(O)c(C(C)(C)C)c2)cc(OC)c1O | – | –
